Experimental data pooled from the literature.
Lines come from different studies, so protocols differ.
ACHE: Acetylcholinesterase (ACHE, Homo sapiens, UniProt P22303)
Sialidase-2: Sialidase-2 (Homo sapiens, UniProt Q9Y3R4)
FABP4: Fatty acid-binding protein, adipocyte (FABP4, Homo sapiens, UniProt P15090)

| SMILES | target | read-out | mode | technique | pH | IC50 |
| --- | --- | --- | --- | --- | --- | --- |
| COc1ccc(C=Nc2ccc(SCc3cc(=O)c(O)co3)cc2)cc1 | ACHE | enzyme activity | inhibitor | Ellman | – | 20.5 µM |
| COc1c2c(cc3c1-c1c(cc4c(c1OC)OCO4)C[C@H](C)[C@H](C)C3)OCO2 | Dipeptidyl peptidase 4 (DPP4, Homo sapiens, UniProt P27487) | enzyme activity | inhibitor | fluorescence | – | > 100 µM |
| COC(=O)CNC(=O)COc1c(NC(C)=O)cc(-c2nc3ccccc3s2)cc1OC | ACHE | enzyme activity | inhibitor | Ellman | – | > 289 µM |
| CC(C)C[C@H](NC(=O)[C@H](CO)NC(=O)[C@@H](NC(=O)[C@@H]1CCCN1C(=O)[C@@H](N)CCCCN)C(C)C)C(=O)N[C@@H](CO)C(=O)N[C@@H](Cc1ccc(O)cc1)C(=O)N[C@@H](CCCNC(=N)N)C(=O)NCC(=O)NCC(=O)N[C@H](CC(C)C)C(=O)NCC(=O)N[C@H](C)C(=O)N[C@H](CO)C(=O)N[C@H](Cc1c[nH]c2ccccc12)C(=O)N[C@H](Cc1c[nH]cn1)C(=O)N[C@H](CCCNC(=N)N)C(=O)N[C@@H](Cc1ccc2ccccc2c1)C(=O)N[C@@H](CCCNC(=N)N)C(=O)N[C@@H](CCCNC(=N)N)C(N)=O | C-X-C chemokine receptor type 4 (CXCR4, Homo sapiens, UniProt P61073) | ligand displacement in cells | – | fluorescence | – | 0.76 µM |
| O=c1cc(CSc2ccc(N=Cc3ccccc3[N+](=O)[O-])cc2)occ1O | ACHE | enzyme activity | inhibitor | Ellman | – | 5.13 µM |
| CC(C)CCN[C@H]1[C@H]([C@H](O)[C@H](O)CO)OC(C(=O)O)=C[C@@H]1O | Sialidase-2 | enzyme activity | inhibitor | – | – | 70 µM |
| COc1ccccc1C=Nc1ccc(SCc2cc(=O)c(O)co2)cc1 | ACHE | enzyme activity | inhibitor | Ellman | – | 6.23 µM |
| CCCCCC(=O)N(C)[C@H]1[C@H]([C@H](O)[C@H](O)CO)OC(C(=O)O)=C[C@@H]1O | Sialidase-2 | enzyme activity | inhibitor | – | – | 140 µM |
| COc1cc(-c2nc3ccccc3s2)cc(NC(C)=O)c1OCC(=O)NCC(=O)O | ACHE | enzyme activity | inhibitor | Ellman | – | > 298 µM |
| Cn1cc2cc(C(F)(F)c3nnc4ccc(-c5cnn(C6CC6)c5)nn34)c(F)cc2n1 | Proto-oncogene tyrosine-protein kinase Src (SRC, Homo sapiens, UniProt P12931) | enzyme activity | inhibitor | ADP detection | – | > 1 µM |
| CC(C)(C)CC(=O)N[C@H]1[C@H]([C@H](O)[C@H](O)CO)OC(C(=O)O)=C[C@@H]1O | Sialidase-2 | enzyme activity | inhibitor | – | – | 80 µM |
| COC(=O)[C@@H](NC(=O)COc1c(NC(C)=O)cc(-c2nc3ccccc3s2)cc1OC)C(C)C | ACHE | enzyme activity | inhibitor | Ellman | – | > 264 µM |
| CC(C)Cc1cn([C@H]2[C@H]([C@H](O)[C@H](O)CO)OC(C(=O)O)=C[C@@H]2O)nn1 | Sialidase-2 | enzyme activity | inhibitor | – | – | 1.4 µM |
| CCc1ccc(C=Nc2ccc(SCc3cc(=O)c(O)co3)cc2)cc1 | ACHE | enzyme activity | inhibitor | Ellman | – | 8.46 µM |
| O=C(O)C(F)(F)C(F)(F)C(F)(F)C(F)(F)C(F)(F)C(F)(F)C(F)(F)F | FABP4 | ligand displacement | – | fluorescence | pH 7.5 | 4.67 µM |
| CCN[C@H]1[C@H]([C@H](O)[C@H](O)CO)OC(C(=O)O)=C[C@@H]1O | Sialidase-2 | enzyme activity | inhibitor | – | – | > 500 µM |
| Cc1ccc(C=Nc2ccc(SCc3cc(=O)c(O)co3)cc2)cc1 | ACHE | enzyme activity | inhibitor | Ellman | – | 6.53 µM |
| CCCCNC(=O)N[C@H]1[C@H]([C@H](O)[C@H](O)CO)OC(C(=O)O)=C[C@@H]1O | Sialidase-2 | enzyme activity | inhibitor | – | – | 380 µM |
| CC(=O)c1c(C)c2cnc(Nc3ccc(C4CCN(CCS(C)(=O)=O)CC4)cn3)nc2n(C2CCCC2)c1=O | Cyclin-dependent kinase 9 (CDK9, Homo sapiens, UniProt P50750) | enzyme activity | inhibitor | mobility shift | – | > 0.75 µM |
| CC(C)CCC(=O)N[C@H]1[C@H]([C@H](O)[C@H](O)CO)OC(C(=O)O)=C[C@@H]1O | Sialidase-2 | enzyme activity | inhibitor | – | – | 10 µM |
| COc1cc(-c2nc3ccccc3s2)cc(NC(C)=O)c1OCC(=O)N[C@@H](CC(C)C)C(=O)O | ACHE | enzyme activity | inhibitor | Ellman | – | > 264 µM |
| CCc1ccccc1C=Nc1ccc(SCc2cc(=O)c(O)co2)cc1 | ACHE | enzyme activity | inhibitor | Ellman | – | 5.38 µM |
| O=C(O)C(F)(F)C(F)(F)C(F)(F)F | FABP4 | ligand displacement | – | fluorescence | pH 7.5 | 2840 µM |
| CC(C)CNC(=O)N[C@H]1[C@H]([C@H](O)[C@H](O)CO)OC(C(=O)O)=C[C@@H]1O | Sialidase-2 | enzyme activity | inhibitor | – | – | 30 µM |
| O=C(O)C(F)(F)C(F)(F)C(F)(F)C(F)(F)C(F)(F)F | FABP4 | ligand displacement | – | fluorescence | pH 7.5 | 209 µM |
| O=c1cc(CSc2ccc(N=Cc3ccccc3)cc2)occ1O | ACHE | enzyme activity | inhibitor | Ellman | – | 8.26 µM |
| CCOC(=O)c1ccc(OC(=O)CCCCCN=C(N)N)cc1 | Kallikrein-13 (Homo sapiens, UniProt Q9UKR3) | enzyme activity | inhibitor | – | – | 12.2 µM |
| O=c1cc(CSc2ccc(N=Cc3ccccc3Br)cc2)occ1O | ACHE | enzyme activity | inhibitor | Ellman | – | 1.34 µM |
| COc1ccc(CCCCC(=O)C(F)(F)C(F)(F)F)cc1 | Phospholipase A2 group V (PLA2G5, Homo sapiens, UniProt P39877) | enzyme activity | inhibitor | – | – | 44.5 µM |
